Test results: PubChem BioAssay AID624176 (Southern Research Specialized Biocontainment Screening …, 2012)
Active and inactive are the calls of the source.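 How the source made its calls: active means inhibition of 30% or more at any tested concentration; inactive means the rest.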

Target: Aminopeptidase N (Plasmodium falciparum (isolate 3D7)) (UniProt O96935)
Experiment: inhibition of P. falciparum M1 aminopeptidase – biochemical, QFRET fluorogenic substrate, set 3, counter-screen for PfM18AAP inhibitor project, dose response (AID 624176)
Settings: recombinant PfM1AAP, H-Leu-NHMec fluorogenic cleavage; for inhibition: at 100 µM (top of the series)
Method in brief: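 System: purified recombinant Plasmodium falciparum M1 alanyl aminopeptidase (PfM1AAP). Also added: 0.1 mM H-Leu-NHMec, a fluorogenic peptide substrate. Times: enzyme reaction for 90 min at room temperature. Signal: fluorescence of released NHMec, excitation 370 nm, emission 460 nm. Measure: IC50 from four-parameter logistic curve, limits fixed 0–100% inhibition. Replicates: triplicate.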

Aminopeptidase N (Plasmodium falciparum (isolate 3D7)), sequence (O96935 whole entry, looked up): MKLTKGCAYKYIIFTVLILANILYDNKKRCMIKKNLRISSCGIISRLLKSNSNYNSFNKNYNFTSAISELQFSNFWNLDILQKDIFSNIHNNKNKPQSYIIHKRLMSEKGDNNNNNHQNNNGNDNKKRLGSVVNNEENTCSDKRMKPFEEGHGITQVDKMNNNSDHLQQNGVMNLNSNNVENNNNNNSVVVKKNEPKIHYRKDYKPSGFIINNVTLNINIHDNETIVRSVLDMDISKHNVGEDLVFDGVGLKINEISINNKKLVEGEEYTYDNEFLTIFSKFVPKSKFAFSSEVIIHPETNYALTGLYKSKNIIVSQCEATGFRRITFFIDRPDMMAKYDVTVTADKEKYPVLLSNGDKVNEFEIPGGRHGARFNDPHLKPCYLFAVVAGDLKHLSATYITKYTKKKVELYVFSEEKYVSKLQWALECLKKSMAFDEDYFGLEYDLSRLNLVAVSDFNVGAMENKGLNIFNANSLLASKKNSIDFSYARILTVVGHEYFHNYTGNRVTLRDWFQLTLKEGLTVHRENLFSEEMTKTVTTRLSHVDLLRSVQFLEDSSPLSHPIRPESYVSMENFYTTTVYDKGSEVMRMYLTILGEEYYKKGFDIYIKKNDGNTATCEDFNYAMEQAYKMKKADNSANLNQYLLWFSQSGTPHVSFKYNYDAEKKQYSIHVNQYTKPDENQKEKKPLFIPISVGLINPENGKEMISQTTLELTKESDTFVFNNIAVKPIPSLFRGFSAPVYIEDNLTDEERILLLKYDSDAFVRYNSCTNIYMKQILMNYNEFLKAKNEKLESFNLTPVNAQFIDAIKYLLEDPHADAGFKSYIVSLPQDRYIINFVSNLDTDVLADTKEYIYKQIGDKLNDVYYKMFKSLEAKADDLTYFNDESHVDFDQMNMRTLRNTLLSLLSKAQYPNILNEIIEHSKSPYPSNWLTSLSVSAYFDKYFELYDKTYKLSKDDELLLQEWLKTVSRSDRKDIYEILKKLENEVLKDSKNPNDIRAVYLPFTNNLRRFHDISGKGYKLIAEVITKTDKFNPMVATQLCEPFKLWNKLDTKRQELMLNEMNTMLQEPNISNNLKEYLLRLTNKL

Row | SMILES | IC50 [µM] | inhibition
1 | Oc1ccc(C2CCN(c3ccnc4ccccc34)C2)cc1O (stereo not given) | 47.2 | –
2 | COc1ccc(CCNc2cc(C)nc3ccccc23)cc1OC | – | inactive
3 | CCOc1ccc2nccc(NCCc3ccc(OC)c(OC)c3)c2c1 | – | inactive
4 | CCN(CCc1ccc(OC)c(OC)c1)c1c2ccccc2nc2ccccc12 | – | inactive
5 | COc1ccc(CCNc2c3c(nc4ccc(C)cc24)CCCC3)cc1OC | – | inactive
6 | COc1ccc(CCNC(=O)c2cc(C)ccc2N)cc1OC | – | inactive
7 | COc1ccc(CCN(C)c2ccnc3c(C)cccc23)cc1OC | – | inactive
8 | COc1ccc(CCN(C)c2cc(C)nc3ccccc23)cc1OC | – | inactive
9 | Oc1ccc(C2CCN(c3ccnc4ccccc34)CC2)cc1O | 74.6 | –
10 | Clc1c2c(nc3ccccc13)CCCC2 | – | inactive
11 | COc1ccc(CCNc2ncnc3ccccc23)cc1OC | – | inactive
12 | COc1ccc(CCN(C)c2ccnc3cc(Cl)ccc23)cc1OC | – | inactive
13 | COc1ccc(CCNc2ccnc3c(C)cccc23)cc1OC | – | inactive
14 | Cc1cccc2c(NCCc3ccc(O)c(O)c3)ccnc12 | 105 | –
15 | CN(CCc1ccc(O)c(O)c1)c1ncnc2ccccc12 | 61.3 | –
16 | Cc1cc(N(C)CCc2ccc(O)c(O)c2)c2ccccc2n1 | 101 | –
17 | COc1cc(Br)c(CCNc2c3ccccc3nc3ccccc23)cc1OC | – | inactive
18 | COc1ccc(CCNc2ccnc3cc(Cl)ccc23)cc1OC | – | inactive

Row | SMILES | IC50 [µM] | inhibition
19 | COc1ccc(CCCNc2c3c(nc4ccccc24)CCCC3)cc1OC | – | inactive
20 | COc1cc(Br)c(CCNc2c3c(nc4ccccc24)CCCC3)cc1OC | – | inactive
21 | COc1ccc(C2CCN(c3ccnc4ccccc34)CC2)cc1OC | – | inactive
22 | CCN(CCc1ccc(O)c(O)c1)c1c2ccccc2nc2ccccc12 | 101 | –
23 | CN(CCc1ccc(O)c(O)c1)c1ccnc2cc(Cl)ccc12 | 75.4 | –
24 | COc1ccc(CCN(C)c2ccnc3c(F)cccc23)cc1OC | – | inactive
25 | Oc1cccc(CCNc2ccnc3ccccc23)c1O | 56.4 | –
26 | CN(CCc1ccc(O)c(O)c1)c1ccnc2c(F)cccc12 | 83.2 | –
27 | COc1cc(Br)c(CCNc2ccnc3ccccc23)cc1OC | – | inactive
28 | COc1ccc(CCCN(C)c2c3ccccc3nc3ccccc23)cc1OC | – | inactive
29 | COc1ccc(C2CCN(c3ccnc4ccccc34)C2)cc1OC (stereo not given) | – | inactive
30 | CCOc1ccc2nccc(N(C)CCc3ccc(OC)c(OC)c3)c2c1 | – | inactive
31 | Oc1ccc(CCNc2ccnc3cc(Cl)ccc23)cc1O | 74.6 | –
32 | Nc1c2ccccc2nc2ccccc12 | – | inactive
33 | COc1ccc(CCN(C)c2ncnc3ccccc23)cc1OC | – | inactive
34 | COc1ccc(CCN(C)c2c3ccccc3nc3ccccc23)cc1OC | – | inactive
35 | COc1ccc(CCNc2ccnc3c(F)cccc23)cc1OC | – | inactive
